KCNQ1 block = inhibitors of human KCNQ1 channel, primary screen, cell-based, thallium flux, high-throughput | CHO-K1 KCNQ1, FluxOR thallium flux fluorescence; stronger effect = higher value | B-score at 10 µM | hit rate 1.3% among 310,000;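 active = compounds whose thallium flux B-score, printed positive for inhibition, exceeds three library SD while starting fluorescence stays within three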;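 note: channel opened by potassium depolarization with thallium stimulus after 20 min compound exposure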
Target sequence (P51787 whole entry, looked up): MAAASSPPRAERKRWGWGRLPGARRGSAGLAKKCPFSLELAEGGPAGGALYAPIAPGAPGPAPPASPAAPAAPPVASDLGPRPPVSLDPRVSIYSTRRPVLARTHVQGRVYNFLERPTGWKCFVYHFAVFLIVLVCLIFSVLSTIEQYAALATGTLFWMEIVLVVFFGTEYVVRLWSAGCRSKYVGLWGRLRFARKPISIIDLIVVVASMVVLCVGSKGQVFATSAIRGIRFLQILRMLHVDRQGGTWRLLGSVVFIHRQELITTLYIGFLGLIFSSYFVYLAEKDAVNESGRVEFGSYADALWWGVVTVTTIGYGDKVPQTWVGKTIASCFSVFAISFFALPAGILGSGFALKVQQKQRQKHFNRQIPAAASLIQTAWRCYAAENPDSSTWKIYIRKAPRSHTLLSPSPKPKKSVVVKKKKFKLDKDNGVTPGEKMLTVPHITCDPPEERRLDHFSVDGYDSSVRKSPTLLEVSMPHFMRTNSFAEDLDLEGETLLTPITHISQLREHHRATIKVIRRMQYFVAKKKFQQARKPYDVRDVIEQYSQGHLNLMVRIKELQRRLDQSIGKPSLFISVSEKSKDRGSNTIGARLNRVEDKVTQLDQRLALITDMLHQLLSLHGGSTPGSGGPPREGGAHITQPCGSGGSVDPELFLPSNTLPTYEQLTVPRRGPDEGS
KCNK3 inh = human KCNK3 channel inhibitors, primary screen, CHO cells, FluxOR thallium flux, B-score; hit rate 0.84% among 340,000; Potassium channel subfamily K member 3 (Homo sapiens), O14649; B-score at 10 µM; FluxOR fluorescence; stronger effect = lower value; AID 602410, 2012;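 active = B-score under library mean minus 4 SD, starting fluorescence ratio at most library mean plus 5 SD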;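 note: more negative B-score means stronger inhibition of thallium flux through KCNK3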
KCNK9 inh = KCNK9 potassium channel inhibitors, primary screen, HEK293 cells, thallium flux; FluxOR thallium flux fluorescence; stronger effect = lower value; hit rate 1.2% among 310,000; B-score at 10 µM; AID 488922, 2010;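 active = ratio B-score over 3 SD below the library mean, with starting fluorescence within 5 SD of its mean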;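 note: negative B-score means less thallium flux so channel inhibition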
hERG rescue = hERG rescue from dofetilide block, primary screen, cell-based, CHO-hERG, FluxOR thallium flux, dofetilide IC70; Voltage-gated inwardly rectifying potassium channel KCNH2 (Homo sapiens), Q12809; dofetilide IC70 present; activation (rescue from dofetilide block), less the hit threshold, % at 10 µM; hit rate 0.51% among 310,000;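 active = activation above the mean of controls blocked by dofetilide plus 5 SD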;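 note: thallium influx through hERG after potassium depolarization seen as dye fluorescence rise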
KCNQ1 act = potentiators or activators of KCNQ1 channel, primary screen, cell-based, thallium flux, high-throughput; Potassium voltage-gated channel subfamily KQT member 1 (Homo sapiens), P51787; CHO-K1 KCNQ1, thallium flux FluxOR fluorescence; stronger effect = higher value; B-score at 10 µM; hit rate 0.35% among 310,000; AID 2648, 2010;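 active = fluorescence ratio B-score, a plate-corrected score, at least three library SD, with initial intensity B-score within 5 SD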
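Doses: Single concentration per compound, DMSO matched to controls | Test system: KCNQ1-transfected CHO-K1 cells | Timing: 90 min dye loading and 20 min compound exposure, both at room temperature | Measured by: Kinetic FluxOR thallium fluorescence, 10-s 1-Hz baseline, 110-s post-stimulus read | Medium: Assay buffer with matched DMSO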
Cl transport mod = KCC2 cotransporter modulators, thallium flux, primary screen, cell-based, HEK293 KCC2, FluoZin-2 fluorescence, MLSMR | hit rate 2.2% among 190,000 | B-score of Tl+ flux slope (higher = more flux/activation; lower = inhibition) at 10 µM | Solute carrier family 12 member 5 (Homo sapiens), Q9H2X9 | KCC2 cells, thallium flux FluoZin-2 fluorescence;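 active = thallium flux slope and its plate-corrected score both differing from the plate sample mean at a set confidence after two filtering rounds, in either direction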;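 note: slope of fluorescence scaled to starting intensity during 10 to 20 s after thallium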
* marks the source's active call; other numbers are inactive results; i = inactive; / = no result given. In the library only some 4.1% were active in any assay of this set; here they are far more common.

SMILES	KCNQ1 block	KCNK3 inh	KCNK9 inh	hERG rescue	KCNQ1 act	Cl transport mod
CCOC(=O)c1c(C)[nH]c(N=Nc2ccc(C)cc2)c1C	i	i	i	-5	i	0.0092
O=C1CC2(CCCCC2)Oc2ccc(F)cc21	i	i	i	-3	i	/
Cc1cc(C)c(C2=CSC3=NS(=O)(=O)CCN23)c(C)c1	i	i	i	7.7*	i	0.59
N#CC1=C(N)NC(SCC(=O)Nc2ccccc2)=C(C#N)C12CCCC2	10*	i	i	-15	i	-1.4
COC(=O)C1=C(C)Nc2nnnn2C1c1ccc(Cl)cc1Cl (stereo not given)	i	i	i	-5	18*	-1.1
COc1ccc2nc(N3C(=O)/C(=C/c4ccccc4)NC3=S)sc2c1	i	i	i	63*	62*	76*
CCCN(CCC)S(=O)(=O)c1ccc(C(=O)Nc2nnc(-c3cccc(OC)c3)o2)cc1	i	i	i	-7	i	15*
O=[N+]([O-])c1cccc(-c2ccc(/C=N/Nc3nc(N4CCCCC4)nc(N4CCCCC4)n3)o2)c1	7*	i	i	-16	i	-1.8
CN(CCc1ccccc1)C(=O)c1ccc(NC(=O)Cc2ccc(NC(=O)C3CCCN(C(=O)CCc4ccccc4)C3)cc2)cc1 (stereo not given)	/	i	/	/	/	/
CCOc1ccc(OCC)c(NC(=O)CN2CCN(c3cc(C)ccc3C)CC2)c1	6*	i	i	-11	i	/
CCCOc1ccc(NC(=O)CC2C(=O)N(c3ccc(OCC)cc3)C(=S)N2C2CC2)cc1 (stereo not given)	i	i	i	-2	i	/
COc1cccc(CC2(CO)CCN(C(=O)NC3CCCCC3)CC2)c1	i	i	i	8.7*	i	0.57
CCCCC[C@H](O)/C=C/C1C(=O)C=C[C@H]1C/C=C\CCCC(=O)OC (stereo not given in full)	/	i	/	/	/	/
CC1c2cc3c(cc2CCN1C(=O)c1ccc(C(F)(F)F)cc1)OCCCO3 (stereo not given)	i	i	-6.9*	-17	i	/
CCOC(=O)c1c(NC(C)=O)sc2c1CCC(C=O)=C2Sc1ccccc1	i	i	-6.9*	-16	i	-0.43
O=C(CN1C(=O)CSc2cc(S(=O)(=O)N3CCCCCC3)ccc21)NCCc1ccccc1	i	i	i	-12	i	-7.8*
CSc1ccc(/C=N/n2c(Cc3ccc(Br)cc3)n[nH]c2=S)cc1	i	i	i	155*	i	2.7
CCN1CCN(CCNC(=O)c2ccc(/C=C3\Sc4ccccc4N(Cc4ccccc4F)C3=O)cc2)CC1	7*	i	i	-31	i	0.2
Cc1cc(NC(=O)c2cc(-c3ccccc3C)nc3ccccc23)no1	i	i	i	-9	i	-0.059
CC(=O)Nc1ccc2c(COC(=O)[C@@H](NS(=O)(=O)c3ccc(C)cc3)C(C)C)cc(=O)oc2c1	/	i	/	/	/	/
CCOc1ccccc1NC(=O)c1cccc(NC(=O)CC(c2ccccc2)c2ccccc2)c1	i	i	i	-13	i	1.4
CCC(Oc1ccccc1)C(=O)OCC(=O)Nc1sccc1C(N)=O (stereo not given)	/	i	/	/	/	/
CCCCn1c(SCC(=O)/C(C#N)=C(\C)N)nc2ccccc2c1=O	i	i	i	-6	i	24*
Cn1ccc2cc(-c3csc(N4CCC(C(N)=O)CC4)n3)ccc21	/	i	/	/	/	/
COc1ccc(C2CC(C)(c3ccc(OC)cc3OC)Nc3ccccc3N2)c(OC)c1 (stereo not given)	6*	i	i	-23	i	-0.014
SMILES	KCNQ1 block	KCNK3 inh	KCNK9 inh	hERG rescue	KCNQ1 act	Cl transport mod
C/C(=N\OCC(=O)Nc1ccc(OC(F)(F)F)cc1)c1ccc2c(c1)OCCO2	i	i	i	-6	10*	0.13
Cn1c(-c2ccc(C(C)(C)C)cc2)n[nH]c1=S	i	i	i	-11	i	3.9*
O=S(=O)(c1ccc(F)c(F)c1)N1CCN(Cc2ccc3c(c2)OCO3)CC1	i	i	i	-6	i	1.1
CN(Cc1ccccc1)C(=O)c1ccc(NC(=O)Cc2ccc(NC(=O)C3CCN(C(=O)c4ccccc4)CC3)cc2)cc1	/	i	/	/	/	/
CC[C@H](C)[C@H](NC(=O)OCc1ccccc1)C(=O)OCC(=O)N1CCN(c2ccc(F)cc2)CC1	/	i	/	/	/	/
COc1ccc2[nH]c3c(c2c1)CCN1C(=O)C(CC(=O)NCc2ccco2)C[C@H](C(=O)N2CCCCC2)[C@@]31CCc1ccccc1 (stereo not given in full)	/	i	/	/	/	/
CCOc1cc(/C=N/O)ccc1OCc1ccc(F)cc1	i	i	i	-4	i	-1.4
Cc1cc(C)cc(NC(=O)CS(=O)(=O)c2cccc3nsnc23)c1	i	i	i	-3	i	/
Fc1ccc(Oc2nc(-c3ccccc3)nnc2C(F)(F)F)cc1	i	i	i	-13	i	/
CC[n+]1c(/C=C/c2ccc(OC)c(OC)c2)ccc2ccccc21	i	i	i	-7	i	/
CN1CCN(C2=C(NS(=O)(=O)c3ccccc3)C(=O)c3ccccc3C2=O)CC1	i	i	i	-9	i	/
COc1cc(C(=O)c2nccc3cc(OC)c(OC)cc23)c([N+](=O)[O-])cc1OC	i	i	i	5.9*	i	0.91
CCCCCCCNC(=O)C1(CC2CC(c3ccc(Cl)cc3)=NO2)CCN(C(=O)OC(C)(C)C)CC1 (stereo not given)	8*	i	i	-10	i	/
CCc1ccc(NC(=S)N(Cc2cccnc2)Cc2ccco2)cc1	i	i	i	6.0*	i	-0.14
O=[N+]([O-])c1ccc(-c2ccc(/C=N/n3cnnc3)o2)c(Br)c1	i	i	i	7.5*	i	/
CCN(c1ccccc1)S(=O)(=O)c1ccc(C(=O)N(CCCN(C)C)c2nc3c(C)cccc3s2)cc1	i	i	i	-15	i	/
COc1ccccc1-c1nc2c3ccccc3nc(=S)n2[nH]1	i	i	i	-9	i	/
Clc1ccc(-n2cnc3c(Cl)ncnc32)cc1Cl	/	i	/	/	/	/
CCN(CC)c1ccc(/C=C(/C#N)c2nc3ccc(C)cc3[nH]2)c(OC(C)C)c1	9*	i	i	-38	i	i
C=C(C)C(=O)N1CCN(C(=O)C(=C)C)c2ccccc21	/	i	/	/	/	/

Screens as filed in PubChem BioAssay.
